Results pooled from the literature.
Protocols differ between the studies behind these lines.
Target: Serine/threonine-protein kinase Sgk1 (SGK1, Homo sapiens, UniProt O00141)

| SMILES | test | setting | endpoint | result |
| --- | --- | --- | --- | --- |
| FC(F)(F)Oc1cccc(-c2cnc3ccc(-c4ccncc4)nn23)c1 | enzyme activity, inhibitor, radiometric | 5 µM | activity vs control | 108% |
| CC(C)(C)c1nc2c(s1)c1nc(N)ncc1c1ccc(NS(=O)(=O)c3c(F)cccc3F)c(F)c12 | enzyme activity, inhibitor, radiometric | 1 µM | remaining activity | 87% |
| Cc1cnc(NC2CCOCC2)nc1-n1cnc(C(=O)NC(CN)c2cc(F)cc(Cl)c2)c1 (centres unmarked) | enzyme activity, inhibitor, radiometric | 1 µM | remaining activity | 23% |
| O=C(NS(=O)(=O)c1ccc(NCC2CCOCC2)c([N+](=O)[O-])c1)c1ccc(N2CCN(Cc3ccc(C(F)(F)F)cc3-c3ccc(Cl)cc3)CC2)cc1Oc1cnc2[nH]ccc2c1 | cell-free assay, competition with immobilised ligand | 1 µM | remaining binding | 88% |
| Cc1ccc(C(=O)Nc2ccc(CN3CCN(C)CC3)c(C(F)(F)F)c2)cc1C#Cc1cnc2cccnn12 | enzyme activity, inhibitor | 23.5 nM | remaining activity | 94% |
| CC(C)(C)C(=O)c1sc(NC2CCCCC2)nc1N | enzyme activity, inhibitor | 10 µM | remaining activity | 91% |
| O=[N+]([O-])c1cccc2[nH]c(CNc3nc(N4CCOCC4)nc4c3ncn4-c3ccsc3)nc12 | binding, competition with immobilised ligand | 10 µM | binding vs control | 57% |
| CSc1nc(C)c(-c2ccnc(Nc3ccc(N4CCOCC4)cc3)c2)[nH]1 | enzyme activity, inhibitor | 10 µM | inhibition | 34.8% |
| N#CCCc1ccc2c(c1)-c1[nH]c3ccc([N+](=O)[O-])cc3c1CC(=O)N2 | cell-free assay | 0.5 µM | remaining signal | 87.9% |
| O=C(Nc1ccc(Oc2ccc(F)cc2)cc1)N1CCc2ncccc2[C@H]1c1ccc(F)cc1 | cell-free assay, competition with immobilised ligand | 1 µM | remaining binding | 95% |
| O=C1NC(=O)c2cc(Nc3ccc(F)cc3)c(Nc3ccc(F)cc3)cc21 | cell-free assay | 0.5 µM | remaining signal | 103% |
| CCCS(=O)(=O)Nc1ccc(F)c(C(=O)c2c[nH]c3ncc(-c4ccc(Cl)cc4)cc23)c1F | enzyme activity, inhibitor | 1 µM | inhibition | < 10% |
| c1nc2c(Nc3ccc4c(c3)OCCO4)nc(Nc3ccc4c(c3)OCCO4)nc2[nH]1 | enzyme activity, inhibitor | 10 µM | activity vs control | 100% |
| CC/C(=N\NC(=O)NCc1cccc(O)c1)c1ccc(O)c(C)c1O | enzyme activity, inhibitor | 0.1 µM | inhibition | 75.4% |
| CNCc1ccc(-c2cc(-c3nc(-c4ccc(S(=O)(=O)C(C)C)cc4)cnc3N)on2)cc1 | enzyme activity, inhibitor | 2 µM | inhibition | 0% |
| O=C(O)[C@@H]1[C@@H](Cn2nnc3ccccc3c2=O)CC[C@H]1C(=O)c1ccc(OCCC2CCOCC2)cc1 | cell-free assay, competition with immobilised ligand | 1 µM | remaining binding | 74% |
| CNc1cccc2cc(C(=O)Nc3ccc(C(=O)O)cc3)c(=O)[nH]c12 | enzyme activity, inhibitor | 10 µM | inhibition | 8.2% |
| Cc1sc(C(=O)NC2COC2)cc1-n1cc(NC(=O)Nc2c(F)cccc2Cl)cn1 | enzyme activity, inhibitor | 10 µM | remaining activity | 115% |

| SMILES | test | setting | endpoint | result |
| --- | --- | --- | --- | --- |
| Cc1ccc(Nc2nccc(N(C)c3ccc4c(C)n(C)nc4c3)n2)cc1S(N)(=O)=O | enzyme activity, inhibitor | 10 µM | inhibition | -2% |
| FC(F)c1nc2ccccc2n1-c1nc(N2CCOCC2)nc(N2CCOCC2)n1 | enzyme activity, inhibitor | 10 µM | remaining activity | 98% |
| Nc1ncnc2occ(-c3ccc(NC(=O)Nc4cc(C(F)(F)F)ccc4F)cc3)c12 | cell-free assay, inhibitor | 20 µM | remaining signal | 10% |
| Cc1ccc(NC(=O)c2ccc(C)c(C(F)(F)F)c2)cc1C#Cc1nn(C2CCC(O)CC2)c2ncnc(N)c12 (centres unmarked) | cell-free assay | 10 µM | remaining signal | 90% |
| COc1cc(Nc2cnc(C#N)c(O[C@H](C)CN(C)C)n2)ncc1-c1cnn(C)c1 | enzyme activity, inhibitor, radiometric | 10 µM | remaining activity | 22% |
| C=CC(=O)Nc1cc(Nc2nccc(Nc3cc(Cl)c(F)cc3C(C)(C)O)n2)c(OC)cc1N1CC[C@@H](N(C)C)C1 | enzyme activity, inhibitor | 1 µM | inhibition | 12% |
| Oc1cccc(-c2nc(N3CCOCC3)c3oc4ncccc4c3n2)c1 | enzyme activity, inhibitor | 10 µM | remaining activity | 92% |
| O=C(NCCCC1CCCCC1)c1ccc(CNC(=O)c2cnn(-c3ccccc3)c2C(F)(F)F)cc1 | cell-free assay, competition with immobilised ligand | 0.1 µM | remaining binding | 100% |
| COc1cc2ncnc(Nc3ccc(Oc4ccccc4)cc3C)c2cc1OC | enzyme activity, inhibitor | 1 µM | inhibition | 8% |
| Cc1nc(C2CCN(C(=O)c3ccc(OC(F)(F)F)cc3N)CC2)c2ncc(N3CCN(C)CC3)cc2n1 | cell-free assay, competition with immobilised ligand | 1 µM | remaining binding | 100% |
| CCCOc1ccc(OC)c(F)c1C(=O)c1ccc(C(=O)N[C@@H]2CNC[C@H]2NC(=O)c2ccc3[nH]ncc3c2)cc1 | enzyme activity, inhibitor | 0.1 µM | remaining activity | 64% |
| CSc1cccnc1N1CCN(Cc2nc3ccccc3[nH]2)CC1 | cell-free assay, competition with immobilised ligand | 1 µM | remaining binding | 82% |
| CNC(=O)c1cc(Oc2ccc(NC(=O)Nc3ccc(Cl)c(C(F)(F)F)c3)cc2)ccn1 | enzyme activity, inhibitor | 10 µM | inhibition | -21% |
| CN(C(=O)c1ccccc1)c1cc(N(C)c2ccc3c(c2)CCc2ccc(C(=O)NCCN4CCOCC4)cc2C3=O)ccc1F | cell-free assay, competition with immobilised ligand | 1 µM | remaining binding | 100% |
| CN(C)C1CCN(CC#Cc2nn(C3CCCC3)c3nc(NCc4ccccc4)ncc23)C1 (centres unmarked) | enzyme activity, inhibitor, FRET | 1 µM | inhibition | 9% |
| C[C@@H]1CN(c2cc(-c3n[nH]c4ccc(OC5(C)CC5)cc34)ncn2)C[C@H](C)O1 | cell-free assay, competition with immobilised ligand | 0.1 µM | remaining binding | 89% |
| CCN(CC)CCNC(=O)c1c(C)[nH]c(/C=C2\C(=O)Nc3ccc(F)cc32)c1C | enzyme activity, inhibitor | 0.3 µM | inhibition | 28% |
